Assay [1] can be described thus: Displacement of [3H]-(+)-MK801 from NMDA receptor PCP binding site in pig cortex membrane after 90 mins by liquid scintillation counting. It is filed as cell membranes, Sus scrofa. The essentials: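 Pig brain cortex membranes (about 100 µg protein) incubated with 2 nM [3H]-(+)-MK-801 and at least 6 test concentrations in 5 mM Tris–acetate, 1 mM EDTA, pH 7.5, 90 min at 25 °C. Filtered on PEI-soaked GF/C filters. Non-specific binding with 10 µM (+)-MK-801. IC50 by nonlinear regression, triplicates; Ki mean ± SEM of three experiments.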
In general terms: Loss of bound radioactivity is the signal in a displacement assay; it reports binding, not function.

Assay [2] in a line: Displacement of [3H]-ditolylguanidine from sigma 2 receptor PCP binding site in rat liver membrane. It counts as cell membranes. In short, it runs like this: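 Non-specific binding with 10 µM unlabelled ditolylguanidine. Triplicates; IC50 from at least 6 concentrations by nonlinear regression; Ki mean ± SEM of three experiments.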
Assay [3] deals with Sigma non-opioid intracellular receptor 1 (Cavia porcellus, UniProt Q60492). The experiment in a line: Displacement of [3H]-(+)-pentazocine from sigma 1 receptor PCP binding site in guinea pig brain by liquid scintillation counting.
A short description of assay [4]: Selectivity ratio of Ki for rat sigma 2 receptor to Ki for guinea pig sigma 1 receptor.
The subject of assay [5] is Mus musculus. Put plainly: Analgesic activity against capsaicin-induced nocifensive behavior in mouse assessed as paw withdrawal latency to von Frey filament-induced pain at 32 mg/kg administered 30 mins before and measured 15 mins after capsaicin challenge. It counts as functional, organism-based. On the set-up: dose 32 mg/kg. In short, it runs like this: (§1)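 Capsaicin injected into mid-plantar surface of right hind paw of mice; test ligand given 30 min before capsaicin. Mechanical withdrawal latency to a 1 g von Frey filament read 15 min after capsaicin; effect expressed as % analgesia.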

The test system of assay [6] is Mus musculus. Put plainly: Analgesic activity against capsaicin-induced nocifensive behavior in mouse assessed as paw withdrawal latency to von Frey filament-induced pain at 0.125 mg/kg administered 30 mins before and measured 15 mins after capsaicin challenge. It counts as functional. In short, it runs like this: as §1
In assay [7] the test system is Mus musculus. The experiment in a line: Analgesic activity against capsaicin-induced nocifensive behavior in mouse assessed as paw withdrawal latency to von Frey filament-induced pain at 0.5 mg/kg administered 30 mins before and measured 15 mins after capsaicin challenge. It counts as functional. The essentials:
as §1

Assay [8] concerns Mus musculus. Put plainly: Analgesic activity against capsaicin-induced nocifensive behavior in mouse assessed as paw withdrawal latency to von Frey filament-induced pain at 0.25 mg/kg administered 30 mins before and measured 15 mins after capsaicin challenge. It counts as functional. In short, it runs like this: as §1
Assay [9] relates to Mus musculus. The experiment in a line: Analgesic activity against capsaicin-induced nocifensive behavior in mouse assessed as paw withdrawal latency to von Frey filament-induced pain at 1 mg/kg administered 30 mins before and measured 15 mins after capsaicin challenge. It counts as functional. The essentials: as §1
Assay [10] can be described thus: Displacement of [3H]-(+)-MK801 from NMDA receptor PCP binding site. The essentials:
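Pig brain cortex membranes (about 100 µg protein) incubated with test compound (at least 6 concentrations), 2 nM [3H]-(+)-MK-801 in 5 mM Tris–acetate, 1 mM EDTA, pH 7.5, 90 min at 25 °C. Filtered through polyethylenimine-soaked GF/C filters, counted by scintillation. Nonspecific binding with 10 µM (+)-MK-801. IC50 from nonlinear regression, converted to Ki. Triplicates, three independent experiments.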

Each structure is given as a SMILES string. Active and inactive are the calls of the source. The rule behind the calls is not given here.

27 compounds from ChEMBL document CHEMBL1781950, “Synthesis of 4-(aminoalkyl) substituted 1,3-dioxanes as potent NMDA and σ receptor antagonists” (Eur J Med Chem, 2011) can be followed below.

Chain of Sigma non-opioid intracellular receptor 1 (Q60492 whole entry): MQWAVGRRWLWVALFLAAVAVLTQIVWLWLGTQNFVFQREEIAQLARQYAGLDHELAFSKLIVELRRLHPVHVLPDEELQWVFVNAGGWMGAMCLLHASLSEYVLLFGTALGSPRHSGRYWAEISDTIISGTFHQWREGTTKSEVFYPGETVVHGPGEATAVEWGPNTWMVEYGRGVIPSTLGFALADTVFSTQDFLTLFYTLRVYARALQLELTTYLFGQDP

`c1ccc(C2(N3CCCCC3)CCCCC2)cc1` [PHENCYCLIDINE] yielded a Ki in assay [1] of 28 nM.

Turning to `NCC[C@@H]1CCO[C@H](c2ccccc2)O1` (racemic), the inhibitory constant (Ki) in [1] is above 10000 nM; in assay [2] it was above 10000 nM; in [3] it was 165 nM.

On to `CN(C)CCC[C@@H]1CCO[C@H](c2ccccc2)O1` (relative stereo), for which the Ki in [1] is above 10000 nM; in assay [2] it was above 10000 nM; in assay [3], 1220 nM.

Consider `CNCCC[C@@H]1CCO[C@H](c2ccccc2)O1` (relative stereo), for which the inhibition constant Ki was above 10000 nM in assay [1], 6320 nM in [2] and 327 nM in assay [3].

Consider `CC[C@@]1(c2ccccc2)OCC[C@@H](CCNCc2ccccc2)O1` (relative stereo), for which the Ratio Ki in assay [4] is 33. Also, the Ki in [1] was above 10000 nM; in [2], 903 nM; in assay [3], 27 nM. The outcome in assay [5] was inactive.

Regarding `CC[C@]1(c2ccccc2)OCC[C@@H](CN)O1`, affinity in assay [1] was put at a Ki of 257 nM.

Regarding `CC[C@@]1(c2ccccc2)OCC[C@@H](CCNC)O1` (relative stereo), the Ki in assay [1] is 154 nM; in [2], above 10000 nM; in assay [3] it was 856 nM.

For the compound `NCC[C@@H]1CCOC2(O1)C1CC3CC(C1)CC2C3` (some centres undefined), the Ki in [1] was above 10000 nM; in assay [2], above 10000 nM; in assay [3], 1250 nM.

With `Cc1ccccc1NC(=N)Nc1ccccc1C` [DITOLYLGUANIDINE], in assay [2], the inhibitory constant (Ki) was 64 nM.

With `c1ccc(CNCCC[C@@H]2CCO[C@H](c3ccccc3)O2)cc1` (relative stereo), the Ki in assay [1] was above 10000 nM; in [2] it was 3890 nM; in [3], 164 nM.

As to `CNCC[C@@H]1CCO[C@H](c2ccccc2)O1` (racemic), the Ki was above 10000 nM in [1], above 10000 nM in assay [2] and 449 nM in [3].

Turning to `c1ccc(CNCC[C@@H]2CCO[C@H](c3ccccc3)O2)cc1` (racemic), the Ratio Ki in assay [4] was found to be 5. Also, the Ki in assay [1] was above 10000 nM; in assay [2] it was 92 nM; in assay [3], 19 nM. The Activity turned out to be 10% in assay [6], 100% in assay [7], 70% in [8] and 100% in assay [9]. In assay [5], the result was Active.

Turning to `CC[C@@]1(c2ccccc2)OCC[C@@H](CCN(C)C)O1` (relative stereo), the Ki in assay [1] was 713 nM; in [2], above 10000 nM; in [3] it was 511 nM.

Take `NCCC[C@@H]1CCO[C@H](c2ccccc2)O1` (relative stereo): the results for the Ki in assay [1], in assay [2] and in assay [3] were above 10000 nM, 581 nM and 167 nM, respectively.

Turning to `NCC[C@@H]1CCOC(c2ccccc2)(c2ccccc2)O1`, the Ki in assay [1] was 2350 nM; in assay [2], above 10000 nM; in assay [3], above 10000 nM.

Consider `NCCC[C@@H]1CCOC(c2ccccc2)(c2ccccc2)O1`, for which the Ki in assay [1] was above 10000 nM; in assay [2] it was above 10000 nM; in [3] it was 175 nM.

In [1], `NC[C@@H]1CCOC(c2ccccc2)(c2ccccc2)O1` had an inhibitory constant (Ki) of 717 nM.

For `CC[C@@]1(c2ccccc2)OCC[C@@H](CCCN)O1` (relative stereo), the values for the inhibition constant (Ki) in assay [1], in assay [2] and in assay [3] were 7670 nM, 542 nM and 6450 nM, respectively.

Regarding `CC[C@]1(c2ccccc2)OC[C@H](CCN)O1`, the affinity in assay [1] corresponds to a Ki of 69 nM.

Consider `CC[C@@]1(c2ccccc2)OCC[C@@H](CCN)O1` (relative stereo), for which the Ki in assay [1] was 24 nM; in assay [2], above 10000 nM; in assay [3] it was 955 nM.

Regarding `CNCC[C@@H]1CCOC(c2ccccc2)(c2ccccc2)O1`, the Ki is 6870 nM in [1], above 10000 nM in [2] and above 10000 nM in assay [3].

Take `CN(C)CC[C@@H]1CCOC(c2ccccc2)(c2ccccc2)O1`: the Ki in assay [1] is above 10000 nM; in assay [2] it was above 10000 nM; in [3], 660 nM.

As to `c1ccc(C2(c3ccccc3)OC[C@H]([C@@H]3CCCCN3)O2)cc1` [DEXOXADROL], affinity in assay [10] was put at a Ki of 23 nM.

Take `NCC[C@H]1COC(c2ccccc2)(c2ccccc2)O1`: the Ki in assay [1] turned out to be 3260 nM.

On to `CC[C@]1(c2ccccc2)OC[C@H]([C@@H]2CCCCN2)O1` [ETOXADROL], for which the Ki in assay [1] came out at 22 nM; in assay [10] it was 20 nM.

On to `CN(C)CC[C@@H]1CCO[C@H](c2ccccc2)O1` (racemic), for which the Ki in assay [1] is above 10000 nM; in [2] it was 1830 nM; in assay [3] it was 1650 nM.

Consider `c1ccc(CNCC[C@@H]2CCOC(c3ccccc3)(c3ccccc3)O2)cc1`, for which the values for the Ki in [1], in assay [2] and in assay [3] were above 10000 nM, 2750 nM and 320 nM, respectively.

By Ki is commonly meant the dissociation constant of the complex between target and ligand, obtained from inhibition or displacement. Low readings indicate higher affinity, high ones lower affinity.
